Measurements as given in ChEMBL document CHEMBL2040727, “Substituted thiazoles VI. Synthesis and antitumor activity of new 2-acetamido- and 2 or 3-propanamido-thiazole analogs” (2012).

How the values were obtained:
Format in all cases: functional
COLO 205 = assay: Growth inhibition of human COLO205 cells at 10 uM after 48 hrs by coulter counter analysis; details: COLO 205, 48 h, read-out: GI
In short: (§1)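 Single-dose NCI 60-line panel screen of test compounds. Cells grown in RPMI 1640 with 10% FBS. Compounds dissolved in DMSO, then diluted in phosphate buffer saline (final DMSO below 1%). Wells run in duplicate at 6 × 10⁴ cells/ml. Controls held PBS and DMSO at matching dilutions. Incubation 48 h at 37 °C under humidified 5% CO2. Cells diluted tenfold in saline and counted by Coulter counter. Percent growth inhibition taken from mean-graph of treated-cell growth.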

NCI-H23 = assay: Growth inhibition of human NCI-H23 cells at 10 uM after 48 hrs by coulter counter analysis; details: NCI-H23, 48 h, read-out: GI; in short: as §1
BT-549 = assay: Growth inhibition of human BT549 cells at 10 uM after 48 hrs by coulter counter analysis; details: BT-549, 48 h, read-out: GI; in short: as §1
MOLT-4 = assay: Growth inhibition of human MOLT4 cells at 10 uM after 48 hrs by coulter counter analysis; details: MOLT-4, 48 h, read-out: GI; in short: as §1
NCI-H460 = assay: Growth inhibition of human NCI-H460 cells at 10 uM after 48 hrs by coulter counter analysis; details: NCI-H460, 48 h, read-out: GI; in short: as §1
MDA-MB-435 = assay: Growth inhibition of human MDA-MB-435 cells at 10 uM after 48 hrs by coulter counter analysis; details: MDA-MB-435, 48 h, read-out: GI; in short: as §1
LOX IMVI = assay: Growth inhibition of human LOXIMVI cells at 10 uM after 48 hrs by coulter counter analysis; details: read-out: GI; in short: as §1
SF-539 = assay: Growth inhibition of human SF539 cells at 10 uM after 48 hrs by coulter counter analysis; details: SF-539, 48 h, read-out: GI; in short: as §1
HCT-116 = assay: Growth inhibition of human HCT116 cells at 10 uM after 48 hrs by coulter counter analysis; details: HCT-116, 48 h, read-out: GI; in short: as §1
MDA-MB-468 = assay: Growth inhibition of human MDA-MB-468 cells at 10 uM after 48 hrs by coulter counter analysis; details: MDA-MB-468, 48 h, read-out: GI; in short: as §1
HL-60(TB) = assay: Growth inhibition of human HL-60(TB) cells at 10 uM after 48 hrs by coulter counter analysis; details: HL-60, 48 h, read-out: GI
In short: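 Cells grown in RPMI 1640 with 10% FBS. Compound was dissolved in DMSO and diluted in PBS (under 1% DMSO final), then added in duplicate wells to culture at 6 × 10⁴ cells/ml. PBS/DMSO vehicle controls were included. Incubated at 37 °C, humidified 5% CO₂, for 48 h. Cells were diluted 10-fold in saline and Coulter-counted. Single-dose NCI-60 screen, read as percent growth inhibition.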

ACHN = assay: Growth inhibition of human ACHN cells at 10 uM after 48 hrs by coulter counter analysis; details: read-out: GI; in short: as §1
EKVX = assay: Growth inhibition of human EKVX cells at 10 uM after 48 hrs by coulter counter analysis; details: read-out: GI; in short: as §1
HCC 2998 = assay: Growth inhibition of human HCC2998 cells at 10 uM after 48 hrs by coulter counter analysis; details: HCC 2998, 48 h, read-out: GI; in short: as §1
SNB-75 = assay: Growth inhibition of human SNB75 cells at 10 uM after 48 hrs by coulter counter analysis; details: SNB-75, 48 h, read-out: GI
In short: (§2)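 Single-dose screen in the NCI 60 cell line panel. Cells grown in RPMI 1640 with 10% FBS. Compounds dissolved in DMSO and diluted in phosphate buffered saline, final DMSO under 1%. Duplicate wells seeded from culture at 6 × 10⁴ cells/ml. Incubated 48 h at 37 °C, humidified, 5% CO2. Cells diluted tenfold in saline and Coulter-counted. Percent growth inhibition computed against PBS/DMSO controls.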

KM12 = assay: Growth inhibition of human KM12 cells at 10 uM after 48 hrs by coulter counter analysis; details: KM12, 48 h, read-out: GI; in short: as §1
CCRF-CEM = assay: Growth inhibition of human CCRF-CEM cells at 10 uM after 48 hrs by coulter counter analysis; details: read-out: GI; in short: as §1
CAKI-1 = assay: Growth inhibition of human Caki1 cells at 10 uM after 48 hrs by coulter counter analysis; details: CAKI-1, 48 h, read-out: GI; in short: as §1
SK-MEL-28 = assay: Growth inhibition of human SK-MEL-28 cells at 10 uM after 48 hrs by coulter counter analysis; details: SK-MEL-28, 48 h, read-out: GI; in short: as §1
NCI-H322M = assay: Growth inhibition of human NCI-H322M cells at 10 uM after 48 hrs by coulter counter analysis; details: read-out: GI; in short: as §1
OVCAR-3 = assay: Growth inhibition of human OVCAR3 cells at 10 uM after 48 hrs by coulter counter analysis; details: OVCAR-3, 48 h, read-out: GI; in short: as §1
SK-MEL-2 = assay: Growth inhibition of human SK-MEL-2 cells at 10 uM after 48 hrs by coulter counter analysis; details: SK-MEL-2, 48 h, read-out: GI; in short: as §1
M14 = assay: Growth inhibition of human M14 cells at 10 uM after 48 hrs by coulter counter analysis; details: M14, 48 h, read-out: GI; in short: as §1
786-0 = assay: Growth inhibition of human 786-0 cells at 10 uM after 48 hrs by coulter counter analysis; details: 786-0, 48 h, read-out: GI; in short: as §1
Malme-3M = assay: Growth inhibition of human MALME-3M cells at 10 uM after 48 hrs by coulter counter analysis; details: read-out: GI; in short: as §1
HOP-92 = assay: Growth inhibition of human HOP92 cells at 10 uM after 48 hrs by coulter counter analysis; details: HOP-92, 48 h, read-out: GI; in short: as §1
SNB-19 = assay: Growth inhibition of human SNB19 cells at 10 uM after 48 hrs by coulter counter analysis; details: SNB-19, 48 h, read-out: GI; in short: as §1
OVCAR-8 = assay: Growth inhibition of human OVCAR8 cells at 10 uM after 48 hrs by coulter counter analysis; details: OVCAR-8, 48 h, read-out: GI; in short: as §1
IGROV-1 = assay: Growth inhibition of human IGROV1 cells at 10 uM after 48 hrs by coulter counter analysis; details: IGROV-1, 48 h, read-out: GI; in short: as §1
T47D = assay: Growth inhibition of human T47D cells at 10 uM after 48 hrs by coulter counter analysis; details: read-out: GI; in short: as §2
SR = assay: Growth inhibition of human SR cells at 10 uM after 48 hrs by coulter counter analysis; details: read-out: GI; in short: as §2
MCF7 = assay: Growth inhibition of human MCF7 cells at 10 uM after 48 hrs by coulter counter analysis; details: MCF7, 48 h, read-out: GI; in short: as §1
SN12C = assay: Growth inhibition of human SN12C cells at 10 uM after 48 hrs by coulter counter analysis; details: read-out: GI; in short: as §1
PC-3 = assay: Growth inhibition of human PC3 cells at 10 uM after 48 hrs by coulter counter analysis; details: PC-3, 48 h, read-out: GI; in short: as §1

Row | Structure (SMILES) | inhibition of growth at 10 µM (COLO 205) [%] | inhibition of growth at 10 µM (NCI-H23) [%] | inhibition of growth at 10 µM (BT-549) [%] | inhibition of growth at 10 µM (MOLT-4) [%] | inhibition of growth at 10 µM (NCI-H460) [%] | inhibition of growth at 10 µM (MDA-MB-435) [%] | inhibition of growth at 10 µM (LOX IMVI) [%] | inhibition of growth at 10 µM (SF-539) [%] | inhibition of growth at 10 µM (HCT-116) [%] | inhibition of growth at 10 µM (MDA-MB-468) [%] | inhibition of growth at 10 µM (HL-60(TB)) [%] | inhibition of growth at 10 µM (ACHN) [%] | inhibition of growth at 10 µM (EKVX) [%] | inhibition of growth at 10 µM (HCC 2998) [%] | inhibition of growth at 10 µM (SNB-75) [%] | inhibition of growth at 10 µM (KM12) [%] | inhibition of growth at 10 µM (CCRF-CEM) [%] | inhibition of growth at 10 µM (CAKI-1) [%] | inhibition of growth at 10 µM (SK-MEL-28) [%] | inhibition of growth at 10 µM (NCI-H322M) [%] | also measured
1 | CCOC(=O)c1sc(NC(=O)C(C)N2CCCCC2)nc1C (configuration not stated) | < 10 | < 10 | < 10 | < 10 | < 10 | < 10 | < 10 | < 10 | < 10 | < 10 | < 10 | < 10 | < 10 | < 10 | < 10 | < 10 | < 10 | 12.2 | < 10 | < 10 | inhibition of growth at 10 µM (OVCAR-3): < 10%; inhibition of growth at 10 µM (SK-MEL-2): < 10%; inhibition of growth at 10 µM (M14): < 10%; inhibition of growth at 10 µM (786-0): < 10%; inhibition of growth at 10 µM (Malme-3M): < 10%; inhibition of growth at 10 µM (HOP-92): < 10%; inhibition of growth at 10 µM (SNB-19): < 10%; inhibition of growth at 10 µM (OVCAR-8): < 10%; inhibition of growth at 10 µM (IGROV-1): < 10%; inhibition of growth at 10 µM (T47D): < 10%; inhibition of growth at 10 µM (SR): < 10%; inhibition of growth at 10 µM (MCF7): < 10%; inhibition of growth at 10 µM (SN12C): < 10%; inhibition of growth at 10 µM (PC-3): < 10%
2 | CCOC(=O)c1sc(NC(=O)C(C)N2CCOCC2)nc1C (configuration not stated) | < 10 | < 10 | < 10 | < 10 | < 10 | < 10 | < 10 | < 10 | < 10 | < 10 | < 10 | < 10 | < 10 | < 10 | 24.4 | < 10 | < 10 | < 10 | < 10 | < 10 | inhibition of growth at 10 µM (OVCAR-3): < 10%; inhibition of growth at 10 µM (SK-MEL-2): < 10%; inhibition of growth at 10 µM (M14): < 10%; inhibition of growth at 10 µM (786-0): < 10%; inhibition of growth at 10 µM (Malme-3M): < 10%; inhibition of growth at 10 µM (HOP-92): < 10%; inhibition of growth at 10 µM (SNB-19): < 10%; inhibition of growth at 10 µM (OVCAR-8): < 10%; inhibition of growth at 10 µM (IGROV-1): < 10%; inhibition of growth at 10 µM (T47D): < 10%; inhibition of growth at 10 µM (SR): < 10%; inhibition of growth at 10 µM (MCF7): < 10%; inhibition of growth at 10 µM (SN12C): < 10%; inhibition of growth at 10 µM (PC-3): < 10%
3 | CCOC(=O)c1sc(NC(=O)C(C)N2CCN(C)CC2)nc1C (configuration not stated) | < 10 | < 10 | < 10 | < 10 | < 10 | < 10 | < 10 | < 10 | < 10 | < 10 | < 10 | < 10 | < 10 | < 10 | < 10 | < 10 | < 10 | < 10 | < 10 | < 10 | inhibition of growth at 10 µM (OVCAR-3): < 10%; inhibition of growth at 10 µM (SK-MEL-2): < 10%; inhibition of growth at 10 µM (M14): < 10%; inhibition of growth at 10 µM (786-0): < 10%; inhibition of growth at 10 µM (Malme-3M): < 10%; inhibition of growth at 10 µM (HOP-92): < 10%; inhibition of growth at 10 µM (SNB-19): < 10%; inhibition of growth at 10 µM (OVCAR-8): < 10%; inhibition of growth at 10 µM (IGROV-1): < 10%; inhibition of growth at 10 µM (T47D): < 10%; inhibition of growth at 10 µM (SR): < 10%; inhibition of growth at 10 µM (MCF7): < 10%; inhibition of growth at 10 µM (SN12C): < 10%; inhibition of growth at 10 µM (PC-3): < 10%
